Experimental data published in publication PMC6433393 (Journal of chromatography. B, Analytical technologies in …, 2012).

Assays:
[1] = Phase I clinical trial pharmacokinetic study of MX; format: in vivo, human; details: for Measured [MX] First analysis / Measured [MX] Re-analysis after 9 months: patient plasma; for Measured [MX] Re-analysis after 9 months: after 9-month storage at −70 °C
In short: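 Heparinised blood was iced, spun (1500 × g, 4 °C, 5 min), and plasma stored at −70 °C. Plasma was derivatised and assayed by LC-MS/MS against a calibration curve. Infusion data were fitted one-compartment; 1-h data were analysed by NCA.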

[2] = Stability of MX stock solution; format: physicochemical; details: for Recovery ± SD (n = 6): Stock solution 2.00 mg/ml
In short: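 The 2.00 mg/ml stock was stored at 4 °C or at 23 °C, then serially diluted to 45.0 ng/ml in 1% formic acid. It was derivatised with IS and analysed by MRM LC-MS/MS. Six parallel measurements gave the mean analyte/IS peak-area ratio, expressed as percent recovery against freshly prepared stock.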

[3] = Stability of MX in human plasma QCs; format: in vitro ADME; details: for recoveries of QC samples: three concentrations (3.50, 45.0 and 450 ng/ml)
In short: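 Plasma QCs were prepared in pooled human plasma with 10% 0.100 N HCl and held on the bench (23 °C), in the autosampler (15 °C), through freeze-thaw cycles (−70 to 23 °C) or at −70 °C. Samples were derivatised with 4-(N,N-diethylamino)benzaldehyde (70 °C, 1 h), extracted into MTBE and run by MRM LC-MS/MS. The mean MX/MX-d3 peak-area ratio (n = 6) relative to freshly prepared QCs is given as percent recovery.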

[4] = Stability of MX in human whole blood kept in ice bath before centrifugation; format: in vitro ADME
In short: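 From one patient, five 2-ml lithium-heparin blood tubes were drawn 70 min after infusion and kept in an ice bath. They were centrifuged 0, 30, 60, 90 and 120 min after drawing (1500 × g, 4 °C, 5 min). Plasma was analysed later by the derivatisation LC-MS/MS method, and the mean, SD and %CV were calculated.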

[5] = clinical trials, TMZ dosing regimen 150 mg/m^2/day; cited from earlier work
[6] = patients, 1-h iv infusion, 20 patients (46 cycles), with oral TMZ

CON [MX, Methoxyamine]
Measured [MX] First analysis ([1]; sampling 0.250 h): 5.36 ng/mL
Measured [MX] Re-analysis after 9 months ([1]; sampling 0.250 h): 5.69 ng/mL
Measured [MX] First analysis ([1]; sampling 0.500 h): 8.95 ng/mL
Measured [MX] Re-analysis after 9 months ([1]; sampling 0.500 h): 10.2 ng/mL
Measured [MX] First analysis ([1]; sampling 0.750 h): 16.2 ng/mL
Measured [MX] Re-analysis after 9 months ([1]; sampling 0.750 h): 18.2 ng/mL
Measured [MX] First analysis ([1]; sampling 0.983 h): 20.5 ng/mL
Measured [MX] Re-analysis after 9 months ([1]; sampling 0.983 h): 22.1 ng/mL
Measured [MX] First analysis ([1]; sampling 1.17 h): 25 ng/mL
Measured [MX] Re-analysis after 9 months ([1]; sampling 1.17 h): 27.1 ng/mL
Measured [MX] First analysis ([1]; sampling 2.00 h): 24.2 ng/mL
Measured [MX] Re-analysis after 9 months ([1]; sampling 2.00 h): 24.3 ng/mL
Measured [MX] First analysis ([1]; sampling 4.00 h): 18.3 ng/mL
Measured [MX] Re-analysis after 9 months ([1]; sampling 4.00 h): 20 ng/mL
Measured [MX] First analysis ([1]; sampling 6.00 h): 19 ng/mL
Measured [MX] Re-analysis after 9 months ([1]; sampling 6.00 h): 19.5 ng/mL
Measured [MX] First analysis ([1]; sampling 8.00 h): 18.9 ng/mL
Measured [MX] Re-analysis after 9 months ([1]; sampling 8.00 h): 17.5 ng/mL
Measured [MX] First analysis ([1]; sampling 12.0 h): 15.6 ng/mL
Measured [MX] Re-analysis after 9 months ([1]; sampling 12.0 h): 16.2 ng/mL
Measured [MX] First analysis ([1]; sampling 24.0 h): 13.3 ng/mL
Measured [MX] Re-analysis after 9 months ([1]; sampling 24.0 h): 13.2 ng/mL
Measured [MX] First analysis ([1]; sampling 48.0 h): 9.46 ng/mL
Measured [MX] Re-analysis after 9 months ([1]; sampling 48.0 h): 10 ng/mL
Measured [MX] First analysis ([1]; sampling 72.0 h): 6.56 ng/mL
Measured [MX] Re-analysis after 9 months ([1]; sampling 72.0 h): 6.46 ng/mL
Measured [MX] First analysis ([1]; sampling 96.0 h): 4.46 ng/mL
Measured [MX] Re-analysis after 9 months ([1]; sampling 96.0 h): 4.76 ng/mL
Measured [MX] First analysis ([1]; sampling 120 h): 3.55 ng/mL
Measured [MX] Re-analysis after 9 months ([1]; sampling 120 h): 3.69 ng/mL
Measured [MX] First analysis ([1]; sampling 168 h): 2.11 ng/mL
Measured [MX] Re-analysis after 9 months ([1]; sampling 168 h): 2.29 ng/mL
Measured [MX] First analysis ([1]; sampling 192 h): 1.55 ng/mL
Measured [MX] Re-analysis after 9 months ([1]; sampling 192 h): 1.76 ng/mL
Measured [MX] First analysis ([1]; sampling 216 h): 1.22 ng/mL
Measured [MX] Re-analysis after 9 months ([1]; sampling 216 h): 1.39 ng/mL
mean Cmax [1, 6]: 14.98 ng/mL
mean t1/2 [1, 6]: 54.21 h
Recovery ± SD (n = 6) ([2]; Bench-top 23 °C, 18 hours): 98.4 ± 6%
Recovery ± SD (n = 6) ([2]; Refrigerator 4 °C, 5 months): 96.4 ± 7%
recoveries of stock solutions ([2]; refrigerator (4 °C) and bench top (23 °C)): 96.4–98.4%
Recovery ± SD (n = 6) ([3]; High QC 450 ng/ml plasma, Autosampler 15 °C, 3 days): 96.9 ±3%
Recovery ± SD (n = 6) ([3]; High QC 450 ng/ml plasma, Bench-top 23 °C, 18 hours): 95.7 ± 2%
Recovery ± SD (n = 6) ([3]; High QC 450 ng/ml plasma, Deep freezer (Long-term) −70 °C, 5 months): 103 ± 2%
Recovery ± SD (n = 6) ([3]; High QC 450 ng/ml plasma, Freeze & thaw −70 to 23 °C, 3 cycles): 96.2 ± 2%
Recovery ± SD (n = 6) ([3]; Low QC 3.50 ng/ml plasma, Autosampler 15 °C, 3 days): 90.7 ±6%
Recovery ± SD (n = 6) ([3]; Low QC 3.50 ng/ml plasma, Bench-top 23 °C, 18 hours): 89.4 ± 4%
Recovery ± SD (n = 6) ([3]; Low QC 3.50 ng/ml plasma, Deep freezer (Long-term) −70 °C, 5 months): 95.7 ±3%
Recovery ± SD (n = 6) ([3]; Low QC 3.50 ng/ml plasma, Freeze & thaw −70 to 23 °C, 3 cycles): 96.6 ± 2%
Recovery ± SD (n = 6) ([3]; Mid QC 45.0 ng/ml plasma, Autosampler 15 °C, 3 days): 94.5 ± 5%
Recovery ± SD (n = 6) ([3]; Mid QC 45.0 ng/ml plasma, Bench-top 23 °C, 18 hours): 94.5 ± 4%
Recovery ± SD (n = 6) ([3]; Mid QC 45.0 ng/ml plasma, Deep freezer (Long-term) −70 °C, 5 months): 101 ± 2%
Recovery ± SD (n = 6) ([3]; Mid QC 45.0 ng/ml plasma, Freeze & thaw −70 to 23 °C, 3 cycles): 94.4 ± 2%
recoveries of QC samples ([3]; autosampler (15 °C)): 90.7–96.9%
recoveries of QC samples ([3]; bench top): 89.4–95.7%
recoveries of QC samples ([3]; long-term storage (5 months)): 95.7–103%
recoveries of QC samples ([3]; three freeze-and-thaw cycles (−70 to 23 °C)): 94.4–96.6%
changes in MX concentration in human whole blood ([4]; over a period of 2 hours, samples kept in an ice bath): no significant changes
measured MX concentration, mean value ([4]; patient blood, ice bath, centrifuged 0-120 min after drawing, SD 0.1 ng/ml): 10.5 ng/mL

Cn1nnc2c(C(N)=O)ncn2c1=O [TMZ, Temozolomide]
maximum concentrations (Cmax) in human plasma [5]: below 10 μg/ml
